Measured values reported in ChEMBL document CHEMBL3758120, “Synthesis and Mechanism Studies of 1,3-Benzoazolyl Substituted Pyrrolo[2,3-b]pyrazine Derivatives as Nonintercalative Topoisomerase II Catalytic Inhibitors” (J Med Chem, 2016).
The source made the active and inactive calls. The rule behind the calls is not given here.

Assays:
Escherichia coli = assay: Binding affinity to Escherichia coli pBR322 DNA assessed as intercalation of pBR322 DNA at 0.1 to 100 uM by fluorescence based ethidium bromide displacement assay
Procedure, shortened: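 Increasing concentrations added to 20 nM pBR322 plasmid with 2.5 μM ethidium bromide in 10 mM HEPES pH 7.9, 100 mM KCl, 5 mM MgCl2, 0.1 mM EDTA. Fluorescence emission spectra recorded (excitation 510 nm, emission max 595 nm) at each concentration; mAMSA used as intercalating reference.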

Calf thymus DNA = assay: Binding affinity to calf thymus DNA by UV-visible spectrophotometric analysis; format: nucleic-acid assay; details: Bos taurus
Procedure, shortened: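 Compound fixed at 5 μM in DPBS pH 7.4 with 1% DMSO, titrated with CT-DNA (0–25 μM; concentration from A260, ε 13 200 M(bp)⁻¹cm⁻¹; A260/280 1.8–1.9). After 20 min equilibration at room temperature, absorption spectra recorded over 300–500 nm.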

[1] = target: T1, DNA topoisomerase 2-alpha (Homo sapiens, UniProt P11388); assay: Inhibition of purified human topoisomerase 2-mediated relaxation of supercoiled pBR322 DNA at 50 uM incubated for 30 mins in presence of 4 mM ATP by agarose gel electrophoresis
Procedure, shortened: (§1)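 Reactions contained 0.2 μg supercoiled pBR322 in 50 mM Tris-HCl pH 8.0, 150 mM NaCl, 10 mM MgCl2, 0.5 mM DTT, 30 μg/ml BSA, normally 2 mM ATP (1, 2 or 4 mM in ATP-competition runs). Started with 1 U human Topo II, 30 min at 37 °C, stopped with sarcosyl buffer, run on 1% agarose 1.5 h at 75 V, gel-stained and imaged under UV.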

[2] = target: T1, DNA topoisomerase 2-alpha; assay: Inhibition of purified human topoisomerase 2-mediated relaxation of supercoiled pBR322 DNA at 50 uM incubated for 30 mins in presence of 1 mM ATP by agarose gel electrophoresis; procedure, shortened: as §1
HL-60 = assay: Induction of apoptosis in human HL60 cells assessed as viable cells at 0.5 uM after 12 hrs by annexin V-FITC/propidium iodide staining-based flow cytometric analysis (reference value: 99.12 to 99.33%); format: functional; details: HL-60, 12 h, read-out: Activity
Procedure, shortened: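 HL-60 cells at 5.0 × 10^5 cells/ml treated for 12 h (0.5–2 μM) or 24 h (0.25–1 μM), washed twice in cold PBS, resuspended in binding buffer, stained with annexin V-FITC and propidium iodide for 15 min in the dark, analysed by flow cytometry within 1 h; quadrants define live, early and late apoptotic cells. Three repeats.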

[3] = target: T1, DNA topoisomerase 2-alpha; details: HL-60, 5 uM
[4] = target: T1, DNA topoisomerase 2-alpha; details: HL-60, 5 uM; remark: listed apart in the source

T1 sequence (P11388 whole entry): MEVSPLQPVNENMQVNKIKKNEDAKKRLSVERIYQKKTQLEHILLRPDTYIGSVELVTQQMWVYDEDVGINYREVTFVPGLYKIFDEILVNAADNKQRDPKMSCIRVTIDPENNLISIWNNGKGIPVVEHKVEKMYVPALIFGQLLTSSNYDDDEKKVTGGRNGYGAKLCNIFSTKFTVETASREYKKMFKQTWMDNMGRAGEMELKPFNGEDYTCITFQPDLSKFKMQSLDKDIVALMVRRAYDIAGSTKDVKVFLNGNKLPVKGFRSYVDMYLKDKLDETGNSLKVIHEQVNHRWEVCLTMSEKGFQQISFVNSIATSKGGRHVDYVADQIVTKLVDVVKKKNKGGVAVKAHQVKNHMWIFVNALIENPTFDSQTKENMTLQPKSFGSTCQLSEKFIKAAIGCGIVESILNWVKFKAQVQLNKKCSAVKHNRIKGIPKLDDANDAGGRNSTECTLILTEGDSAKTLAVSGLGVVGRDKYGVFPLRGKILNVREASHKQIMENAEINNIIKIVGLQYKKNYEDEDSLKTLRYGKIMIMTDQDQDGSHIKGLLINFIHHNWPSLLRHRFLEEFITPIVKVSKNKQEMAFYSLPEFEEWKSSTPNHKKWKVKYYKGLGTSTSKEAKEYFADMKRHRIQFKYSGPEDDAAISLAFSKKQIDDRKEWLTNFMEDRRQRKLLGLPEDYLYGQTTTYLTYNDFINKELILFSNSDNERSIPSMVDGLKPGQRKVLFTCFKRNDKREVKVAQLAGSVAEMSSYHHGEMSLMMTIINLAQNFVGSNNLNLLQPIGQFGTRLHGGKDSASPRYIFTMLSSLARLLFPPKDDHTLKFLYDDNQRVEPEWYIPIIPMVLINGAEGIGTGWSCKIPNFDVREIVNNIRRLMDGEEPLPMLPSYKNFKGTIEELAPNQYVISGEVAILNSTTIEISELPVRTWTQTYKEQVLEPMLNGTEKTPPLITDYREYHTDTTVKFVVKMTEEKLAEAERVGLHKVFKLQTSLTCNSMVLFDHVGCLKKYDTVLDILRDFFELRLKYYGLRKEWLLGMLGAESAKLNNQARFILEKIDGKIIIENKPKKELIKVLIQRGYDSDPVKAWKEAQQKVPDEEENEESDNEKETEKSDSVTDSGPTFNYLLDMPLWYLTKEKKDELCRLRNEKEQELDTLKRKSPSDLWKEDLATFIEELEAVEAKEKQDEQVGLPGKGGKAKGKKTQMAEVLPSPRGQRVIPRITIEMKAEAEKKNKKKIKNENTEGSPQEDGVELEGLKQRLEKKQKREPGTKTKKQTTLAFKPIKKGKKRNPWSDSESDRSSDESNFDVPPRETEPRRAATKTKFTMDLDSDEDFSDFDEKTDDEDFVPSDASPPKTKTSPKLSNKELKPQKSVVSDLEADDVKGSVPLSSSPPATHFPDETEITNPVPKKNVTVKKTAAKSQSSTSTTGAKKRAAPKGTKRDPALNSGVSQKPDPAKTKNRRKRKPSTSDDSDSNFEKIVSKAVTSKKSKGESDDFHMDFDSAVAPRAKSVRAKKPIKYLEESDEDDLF

Compound | inhibition (Escherichia coli) | Kb (Calf thymus DNA) | IC50 [1] | IC50 [2] | viability at 0.5 µM (HL-60) | inhibition [3] | inhibition [4]
CN(C)CCCCn1c(N)c(-c2nc3ccccc3[nH]2)c2nc(C#N)c(C#N)nc21 | inactive | 2.8 ×10⁵ /M | 16.5 µM | 0.9 µM | 99.3% | inactive | Active
CCN(CC)CCCCn1c(N)c(-c2nc3ccccc3[nH]2)c2nc(C#N)c(C#N)nc21 |  |  |  |  | 99.3% |  | 
